Test results taken from ChEMBL document CHEMBL3259614, “Design, synthesis, and structure-activity relationship studies of novel fused heterocycles-linked triazoles with good activity and water solubility” (J Med Chem, 2014).
Converted amounts (≈) assume the structure as drawn.

Experiments:
Assay type in all cases: functional
Candida albicans [1] = assay: Antimicrobial activity against Candida albicans Y0109 after 24 hrs by serial dilution method; settings: Y0109, 24 h
Procedure, shortened: (§1)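 Broth serial dilution MIC in 96-well plates following NCCLS/CLSI methods. Compounds were dissolved in DMSO and serially diluted in growth medium, with incubation at 35 °C. […] C. parapsilosis 22019 served as the quality-control strain in each assay.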

Candida parapsilosis = assay: Antimicrobial activity against Candida parapsilosis 22019 after 24 hrs by serial dilution method; settings: Lodderomyces parapsilosis, 22019, 24 h; procedure, shortened: as §1
Candida albicans [2] = assay: Antimicrobial activity against Candida albicans SC5314 after 24 hrs by serial dilution method; settings: SC5314, 24 h; procedure, shortened: as §1
Aspergillus fumigatus = assay: Antimicrobial activity against Aspergillus fumigatus 7544 after 48 hrs by serial dilution method; settings: Aspergillus fumigatus, 7544, 48 h; procedure, shortened: as §1
Nakaseomyces glabratus = assay: Antimicrobial activity against Candida glabrata 537 after 24 hrs by serial dilution method; settings: Nakaseomyces glabratus, 537, 24 h; procedure, shortened: as §1
Cryptococcus neoformans = assay: Antimicrobial activity against Cryptococcus neoformans 32609 after 72 hrs by serial dilution method; settings: Cryptococcus neoformans, 32609, 72 h; procedure, shortened: as §1

Row | MIC (Candida albicans [1]) [µg/mL] | MIC (Candida parapsilosis) [µg/mL] | MIC (Candida albicans [2]) [µg/mL] | MIC (Aspergillus fumigatus) [µg/mL] | MIC (Nakaseomyces glabratus) [µg/mL] | MIC (Cryptococcus neoformans) [µg/mL] | Compound
1 | 4 (≈ 7.97 µM) | 2 (≈ 3.98 µM) | 4 (≈ 7.97 µM) | 32 (≈ 63.7 µM) | 4 (≈ 7.97 µM) | 2 (≈ 3.98 µM) | C[C@@H](N1CCc2nc(-c3cccc(Cl)c3)sc2C1)[C@](O)(Cn1cncn1)c1ccc(F)cc1F
2 | 2 (≈ 4.12 µM) | 2 (≈ 4.12 µM) | 2 (≈ 4.12 µM) | 32 (≈ 65.9 µM) | 8 (≈ 16.5 µM) | 2 (≈ 4.12 µM) | C[C@@H](N1CCc2nc(-c3cccc(F)c3)sc2C1)[C@](O)(Cn1cncn1)c1ccc(F)cc1F
3 | 2 (≈ 4.15 µM) | 1 (≈ 2.08 µM) | 2 (≈ 4.15 µM) | 32 (≈ 66.4 µM) | 4 (≈ 8.31 µM) | 4 (≈ 8.31 µM) | Cc1cccc(-c2nc3c(s2)CN([C@H](C)[C@](O)(Cn2cncn2)c2ccc(F)cc2F)CC3)c1
4 | 2 (≈ 3.66 µM) | 2 (≈ 3.66 µM) | 2 (≈ 3.66 µM) | 32 (≈ 58.6 µM) | 8 (≈ 14.6 µM) | 4 (≈ 7.32 µM) | C[C@@H](N1CCc2nc(-c3cccc(Br)c3)sc2C1)[C@](O)(Cn1cncn1)c1ccc(F)cc1F
5 | 1 (≈ 2.01 µM) | 1 (≈ 2.01 µM) | 1 (≈ 2.01 µM) | 16 (≈ 32.2 µM) | 1 (≈ 2.01 µM) | 2 (≈ 4.02 µM) | COc1cccc(-c2nc3c(s2)CN([C@H](C)[C@](O)(Cn2cncn2)c2ccc(F)cc2F)CC3)c1
6 | 0.125 (≈ 0.254 µM) | 2 (≈ 4.06 µM) | 0.125 (≈ 0.254 µM) | 16 (≈ 32.5 µM) | 2 (≈ 4.06 µM) | 1 (≈ 2.03 µM) | C[C@@H](N1CCc2nc(-c3cccc(C#N)c3)sc2C1)[C@](O)(Cn1cncn1)c1ccc(F)cc1F
7 | 0.25 (≈ 0.528 µM) | 1 (≈ 2.11 µM) | 0.25 (≈ 0.528 µM) | 8 (≈ 16.9 µM) | 0.5 (≈ 1.06 µM) | 0.5 (≈ 1.06 µM) | C[C@@H](N1CCc2nc(-c3cccs3)sc2C1)[C@](O)(Cn1cncn1)c1ccc(F)cc1F
8 | 1 (≈ 2.19 µM) | 1 (≈ 2.19 µM) | 0.25 (≈ 0.546 µM) | 8 (≈ 17.5 µM) | 0.5 (≈ 1.09 µM) | 0.5 (≈ 1.09 µM) | C[C@@H](N1CCc2nc(-c3ccco3)sc2C1)[C@](O)(Cn1cncn1)c1ccc(F)cc1F
9 | 0.0312 (≈ 0.0667 µM) | 0.125 (≈ 0.267 µM) | 0.0312 (≈ 0.0667 µM) | 4 (≈ 8.54 µM) | 0.125 (≈ 0.267 µM) | 0.125 (≈ 0.267 µM) | C[C@@H](N1CCc2nc(-c3ccncc3)sc2C1)[C@](O)(Cn1cncn1)c1ccc(F)cc1F
10 | 0.125 (≈ 0.257 µM) | 0.25 (≈ 0.514 µM) | 0.125 (≈ 0.257 µM) | 8 (≈ 16.4 µM) | 0.125 (≈ 0.257 µM) | 0.125 (≈ 0.257 µM) | C[C@@H](N1CCc2nc(-c3cncc(F)c3)sc2C1)[C@](O)(Cn1cncn1)c1ccc(F)cc1F
11 | 0.125 (≈ 0.257 µM) | 0.25 (≈ 0.514 µM) | 0.0625 (≈ 0.128 µM) | 8 (≈ 16.4 µM) | 0.125 (≈ 0.257 µM) | 0.125 (≈ 0.257 µM) | C[C@@H](N1CCc2nc(-c3ccc(F)nc3)sc2C1)[C@](O)(Cn1cncn1)c1ccc(F)cc1F
12 | 0.25 (≈ 0.501 µM) | 0.5 (≈ 1 µM) | 0.25 (≈ 0.501 µM) | 16 (≈ 32.1 µM) | 0.5 (≈ 1 µM) | 0.25 (≈ 0.501 µM) | COc1ccc(-c2nc3c(s2)CN([C@H](C)[C@](O)(Cn2cncn2)c2ccc(F)cc2F)CC3)cn1

The remaining lines, values behind:

Row | Compound | MIC (Candida albicans [1]) [µg/mL] | MIC (Candida parapsilosis) [µg/mL] | MIC (Candida albicans [2]) [µg/mL] | MIC (Aspergillus fumigatus) [µg/mL] | MIC (Nakaseomyces glabratus) [µg/mL] | MIC (Cryptococcus neoformans) [µg/mL]
13 | C[C@@H](N1CCc2nc(-c3ccc(C#N)cc3)sc2C1)[C@](O)(Cn1cncn1)c1ccc(F)cc1F | 0.125 (≈ 0.254 µM) | 0.125 (≈ 0.254 µM) | 0.0625 (≈ 0.127 µM) | 16 (≈ 32.5 µM) | 0.5 (≈ 1.02 µM) | 0.125 (≈ 0.254 µM)
14 | C[C@@H](N1CCc2nc(-c3cncc(C#N)c3)sc2C1)[C@](O)(Cn1cncn1)c1ccc(F)cc1F | 0.25 (≈ 0.507 µM) | 0.25 (≈ 0.507 µM) | 0.125 (≈ 0.253 µM) | 8 (≈ 16.2 µM) | 0.5 (≈ 1.01 µM) | 0.25 (≈ 0.507 µM)
15 | C[C@@H](N1CCc2nc(-c3ccc(C#N)nc3)sc2C1)[C@](O)(Cn1cncn1)c1ccc(F)cc1F | 0.0625 (≈ 0.127 µM) | 0.25 (≈ 0.507 µM) | 0.0625 (≈ 0.127 µM) | 8 (≈ 16.2 µM) | 0.5 (≈ 1.01 µM) | 0.25 (≈ 0.507 µM)
16 | Cc1ncc(-c2nc3c(s2)CN([C@H](C)[C@](O)(Cn2cncn2)c2ccc(F)cc2F)CC3)cn1 | 0.0625 (≈ 0.129 µM) | 0.25 (≈ 0.517 µM) | 0.0625 (≈ 0.129 µM) | 16 (≈ 33.1 µM) | 0.25 (≈ 0.517 µM) | 0.25 (≈ 0.517 µM)
17 | COc1ncc(-c2nc3c(s2)CN([C@H](C)[C@](O)(Cn2cncn2)c2ccc(F)cc2F)CC3)cn1 | 0.125 (≈ 0.25 µM) | 0.25 (≈ 0.5 µM) | 0.0625 (≈ 0.125 µM) | 8 (≈ 16 µM) | 0.25 (≈ 0.5 µM) | 0.5 (≈ 1 µM)
18 | C[C@@H](N1CCc2sc(Br)cc2C1)[C@](O)(Cn1cncn1)c1ccc(F)cc1F | 4 (≈ 8.52 µM) | 8 (≈ 17 µM) | 2 (≈ 4.26 µM) | 64 (≈ 136 µM) | 4 (≈ 8.52 µM) | 2 (≈ 4.26 µM)
19 | C[C@@H](N1CCc2sc(-c3ccccc3)cc2C1)[C@](O)(Cn1cncn1)c1ccc(F)cc1F | 8 (≈ 17.1 µM) | 8 (≈ 17.1 µM) | 1 (≈ 2.14 µM) | 32 (≈ 68.6 µM) | 4 (≈ 8.57 µM) | 2 (≈ 4.29 µM)
20 | C[C@@H](N1CCc2sc(-c3ccc(F)cc3)cc2C1)[C@](O)(Cn1cncn1)c1ccc(F)cc1F | 2 (≈ 4.13 µM) | 8 (≈ 16.5 µM) | 2 (≈ 4.13 µM) | 64 (≈ 132 µM) | 4 (≈ 8.26 µM) | 2 (≈ 4.13 µM)
